Assay results: ChEMBL document CHEMBL4304743, “Discovery of ( E)- N1-(3-Fluorophenyl)- N3-(3-(2-(pyridin-2-yl)vinyl)-1 H-indazol-6-yl)malonamide (CHMFL-KIT-033) as a Novel c-KIT T670I Mutant Selective Kinase Inhibitor for Gastrointestinal Stromal Tumors (GISTs)” (J Med Chem, 2019)
Activity calls are given as the source filed them. No cut-off for these calls is given here.

What was measured:
[1] = Selectivity ratio, ratio of inhibition of wild type TEL fused c-KIT (unknown origin) transfected in mouse BAF3 cells assessed as growth inhibition to inhibition of TEL fused c-KIT T670I mutant (unknown origin) transfected in mouse BAF3 cells assessed as growth inhibition; design: species or system Homo sapiens
How it was run: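 IL-3 independent BaF3 cells stably expressing tel-c-KIT wt or tel-c-KIT T670I, grown in RPMI 1640 with 10% FBS, 2% L-glutamine, 37 °C, 5% CO2. Suspension cells at 1.5 to 5 × 10^4 cells/mL mixed with serial compound dilutions and incubated 72 h. Viability read by CCK-8 absorbance at 450 nm, normalized to DMSO; GI50 from curve fit. Selectivity is wt GI50 over T670I GI50.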

[2] = test system: Mast/stem cell growth factor receptor Kit (Homo sapiens), P10721 [D820E]; test: Inhibition of TEL fused c-KIT D820E mutant (unknown origin) transfected in mouse BAF3 cells assessed as growth inhibition after 72 hrs by CCK8 assay; type: cell-based
How it was run: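 Tel-c-KIT-transformed BaF3 lines (IL-3 independent) kept in RPMI 1640 with 10% FBS, 2% L-glutamine and pen/strep. Cells at 1.5 to 5 × 10^4 cells/mL mixed with graded compound and incubated 72 h at 37 °C, 5% CO2. Viability by CCK-8 absorbance at 450 nm, normalized to DMSO. GI50 from dose–response fit.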

[3] = target: Serine/threonine-protein kinase Nek1 (Homo sapiens) (UniProt Q96PY6); test: Binding affinity to wild-type human partial length NEK1 (M1 to K278 residues) expressed in bacterial expression system assessed as enzyme remaining activity at 1 uM by Kinomescan assay relative to control
How it was run: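 KINOMEscan competition binding panel of 468 kinases and mutants, compound at 1 μM; binding reported as percent of control.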

[4] = Antiproliferative activity against human GIST48B cells incubated for 72 hrs by CCK8 assay; type: functional
How it was run: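 Adherent GIST cells seeded at 1.5-5 × 10^4 cells/mL and left overnight at 37 °C, 5% CO2. Medium then replaced with medium holding serial compound dilutions; 72 h incubation. Viability by CCK-8, absorbance at 450 nm, normalized to DMSO control; GI50 from dose-response fit.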

[5] = test system: Mast/stem cell growth factor receptor Kit (Homo sapiens), P10721 [UNDEFINED MUTATION]; test: Inhibition of c-KIT 560 to 578 deletion/T670I double mutant in human GIST5R cells assessed as reduction in c-KIT autophosphorylation at Y703 residue at 0.1 uM to 3 uM after 1 hr by Western blot analysis; type: cell-based
How it was run: (§1)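 Serial compound dilutions applied for 1 h to GIST-T1, GIST-T1-T670I (CRISPR/Cas9 T670I knock-in, clone confirmed by Sanger sequencing) or GIST-5R cells in DMEM with 10% FBS. Cells then lysed and phospho-proteins detected by standard Western blotting.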

[6] = test system: Mast/stem cell growth factor receptor Kit (Homo sapiens), P10721 [UNDEFINED MUTATION]; test: Inhibition of c-KIT 560 to 578 deletion/T670I double mutant in human GISTT1 cells assessed as reduction in ERK phosphorylation at T202/Y204 residue at 0.1 uM to 3 uM after 1 hr by Western blot analysis; type: cell-based; how it was run: as §1
[7] = test system: Mast/stem cell growth factor receptor Kit (Homo sapiens), P10721 [UNDEFINED MUTATION]; test: Inhibition of c-KIT 560 to 578 deletion/T670I double mutant in human GIST5R cells assessed as reduction in STAT3 phosphorylation after 1 hr by Western blot analysis; type: cell-based; how it was run: as §1
Homo sapiens = species on record: Homo sapiens; test: Induction of apoptosis in human GIST5R cells harboring c-KIT 560 to 578 deletion/T670I double mutant assessed as increase in cleaved caspase level after 24 hrs by Western blot analysis; type: functional, cell-based
GISTT1 = test: Induction of cell cycle arrest in human GISTT1 cells harboring 560 to 578 deletion/T670I double mutant after 24 hrs; type: functional, cell-based
[8] = AUC (0 to infinity) in Sprague-Dawley rat at 1 mg/kg, iv measured after 2 to 720 mins by LC-tandem mass spectrometry analysis; type: ADME, organism-based; design: dose 1 mg/kg, route intravenous, time infinity; settings: in vivo
How it was run: (§2)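 Male Sprague-Dawley rats (190-210 g), fasted 12 h, randomized into two groups: 1 mg/kg i.v. or 10 mg/kg p.o., both formulated in 10% DMSO/90% of 5% glucose water. Blood sampled at 2-720 min (i.v.) or 5-720 min (p.o.). Plasma protein-precipitated with methanol, caffeine internal standard, LC-MS/MS. Noncompartmental analysis; triplicate, ±SD.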

[9] = Apparent clearance in Sprague-Dawley rat at 1 mg/kg, iv measured after 2 to 720 mins by LC-tandem mass spectrometry analysis; type: ADME, organism-based; settings: in vivo, read-out: CL(app) (converted); how it was run: as §2
[10] = Tmax in Sprague-Dawley rat at 10 mg/kg, po measured after 5 to 720 mins by LC-tandem mass spectrometry analysis; type: ADME, organism-based; settings: in vivo
How it was run: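 Male Sprague–Dawley rats (190-210 g), fasted 12 h, given 1 mg/kg i.v. or 10 mg/kg p.o. in DMSO/5% glucose water (1:9). Blood sampled at 2–720 min (i.v.) or 5–720 min (p.o.). Plasma proteins precipitated with methanol using caffeine internal standard, then LC-MS/MS. Noncompartmental analysis; F = AUC0-∞ ratio corrected for dose; triplicate ±SD.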

[11] = MRT (0 to infinity) in mouse at 1 mg/kg, iv measured after 2 to 720 mins by LC-tandem mass spectrometry analysis; type: ADME, organism-based; settings: in vivo
[12] = AUC (0 to t) in mouse at 10 mg/kg, po measured after 5 to 720 mins by LC-tandem mass spectrometry analysis; type: ADME, organism-based; settings: in vivo
How it was run: (§3)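 Mice dosed 1 mg/kg i.v. or 10 mg/kg p.o.; plasma drug levels by LC-MS/MS, parameters by noncompartmental analysis; values not from triplicate testing.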

[13] = Tmax in mouse at 10 mg/kg, po measured after 5 to 720 mins by LC-tandem mass spectrometry analysis; type: ADME, organism-based; settings: in vivo
[14] = Cmax in mouse at 10 mg/kg, po measured after 5 to 720 mins by LC-tandem mass spectrometry analysis; type: ADME, organism-based; design: dose 10 mg/kg, route oral; settings: in vivo; how it was run: as §3
[15] = Oral bioavailability in mouse at 10 mg/kg measured after 5 to 720 mins by LC-tandem mass spectrometry analysis; type: ADME, organism-based; settings: in vivo
Mus musculus [16] = test: Inhibition of c-KIT phosphorylation at Y719 residue in tumor of human GIST5R cells xenografted in nude mouse at 100 mg/kg, po administered as single dose and measured at 2 hrs; type: functional, organism-based
How it was run: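 Female nu/nu mice bearing subcutaneous GIST-5R xenografts (cells in Matrigel, right flank) given one oral gavage dose of 100 mg/kg in HKI suspension (0.5% methocellulose/0.4% Tween80 in ddH2O). Tumors collected over a 2 h time course; p-c-KIT, p-ERK and p-AKT assessed by Western blot; plasma drug levels monitored in parallel.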

Mus musculus [17] = test: Inhibition of c-KIT phosphorylation at Y703 residue in tumor of human GIST5R cells xenografted in nude mouse at 100 mg/kg, po administered as single dose and measured after 2 hrs; type: functional, organism-based
How it was run: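 Female nu/nu mice bearing subcutaneous GIST-5R tumors (cells in Matrigel, right flank) given one oral dose of 100 mg/kg in 0.5% methylcellulose/0.4% Tween80. Tumors collected over a 2 h time course. p-c-KIT, p-ERK and p-AKT measured alongside plasma drug levels.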

Chain of Mast/stem cell growth factor receptor Kit (Homo sapiens), P10721 [UNDEFINED MUTATION] (P10721 whole entry, looked up, stated change not applied): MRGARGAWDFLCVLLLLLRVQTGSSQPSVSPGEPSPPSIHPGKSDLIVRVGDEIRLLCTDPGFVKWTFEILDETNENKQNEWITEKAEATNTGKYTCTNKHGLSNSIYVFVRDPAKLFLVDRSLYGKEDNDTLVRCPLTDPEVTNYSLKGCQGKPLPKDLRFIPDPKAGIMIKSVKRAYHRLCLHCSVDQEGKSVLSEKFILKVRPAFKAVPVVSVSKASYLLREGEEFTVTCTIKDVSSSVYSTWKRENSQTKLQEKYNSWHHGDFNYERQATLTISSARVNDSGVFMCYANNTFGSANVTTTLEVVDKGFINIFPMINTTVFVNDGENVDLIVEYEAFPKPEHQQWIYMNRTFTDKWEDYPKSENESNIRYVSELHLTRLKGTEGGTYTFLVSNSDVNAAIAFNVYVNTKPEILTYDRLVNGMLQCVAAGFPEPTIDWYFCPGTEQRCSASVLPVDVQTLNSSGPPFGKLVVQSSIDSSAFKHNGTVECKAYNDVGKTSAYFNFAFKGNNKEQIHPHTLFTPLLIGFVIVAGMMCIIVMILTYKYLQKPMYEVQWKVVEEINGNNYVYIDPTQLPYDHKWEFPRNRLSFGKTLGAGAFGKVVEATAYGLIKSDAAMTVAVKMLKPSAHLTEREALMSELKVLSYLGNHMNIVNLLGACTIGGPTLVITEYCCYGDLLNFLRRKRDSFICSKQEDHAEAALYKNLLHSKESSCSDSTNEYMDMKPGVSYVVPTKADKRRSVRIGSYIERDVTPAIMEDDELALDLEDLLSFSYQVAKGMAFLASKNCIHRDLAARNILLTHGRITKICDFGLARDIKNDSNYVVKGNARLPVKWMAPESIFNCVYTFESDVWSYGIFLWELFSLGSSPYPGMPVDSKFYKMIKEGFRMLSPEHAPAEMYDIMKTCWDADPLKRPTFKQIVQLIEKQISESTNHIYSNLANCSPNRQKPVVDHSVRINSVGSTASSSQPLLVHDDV
Chain of Serine/threonine-protein kinase Nek1 (Homo sapiens) (Q96PY6 whole entry, the tested form may be a part): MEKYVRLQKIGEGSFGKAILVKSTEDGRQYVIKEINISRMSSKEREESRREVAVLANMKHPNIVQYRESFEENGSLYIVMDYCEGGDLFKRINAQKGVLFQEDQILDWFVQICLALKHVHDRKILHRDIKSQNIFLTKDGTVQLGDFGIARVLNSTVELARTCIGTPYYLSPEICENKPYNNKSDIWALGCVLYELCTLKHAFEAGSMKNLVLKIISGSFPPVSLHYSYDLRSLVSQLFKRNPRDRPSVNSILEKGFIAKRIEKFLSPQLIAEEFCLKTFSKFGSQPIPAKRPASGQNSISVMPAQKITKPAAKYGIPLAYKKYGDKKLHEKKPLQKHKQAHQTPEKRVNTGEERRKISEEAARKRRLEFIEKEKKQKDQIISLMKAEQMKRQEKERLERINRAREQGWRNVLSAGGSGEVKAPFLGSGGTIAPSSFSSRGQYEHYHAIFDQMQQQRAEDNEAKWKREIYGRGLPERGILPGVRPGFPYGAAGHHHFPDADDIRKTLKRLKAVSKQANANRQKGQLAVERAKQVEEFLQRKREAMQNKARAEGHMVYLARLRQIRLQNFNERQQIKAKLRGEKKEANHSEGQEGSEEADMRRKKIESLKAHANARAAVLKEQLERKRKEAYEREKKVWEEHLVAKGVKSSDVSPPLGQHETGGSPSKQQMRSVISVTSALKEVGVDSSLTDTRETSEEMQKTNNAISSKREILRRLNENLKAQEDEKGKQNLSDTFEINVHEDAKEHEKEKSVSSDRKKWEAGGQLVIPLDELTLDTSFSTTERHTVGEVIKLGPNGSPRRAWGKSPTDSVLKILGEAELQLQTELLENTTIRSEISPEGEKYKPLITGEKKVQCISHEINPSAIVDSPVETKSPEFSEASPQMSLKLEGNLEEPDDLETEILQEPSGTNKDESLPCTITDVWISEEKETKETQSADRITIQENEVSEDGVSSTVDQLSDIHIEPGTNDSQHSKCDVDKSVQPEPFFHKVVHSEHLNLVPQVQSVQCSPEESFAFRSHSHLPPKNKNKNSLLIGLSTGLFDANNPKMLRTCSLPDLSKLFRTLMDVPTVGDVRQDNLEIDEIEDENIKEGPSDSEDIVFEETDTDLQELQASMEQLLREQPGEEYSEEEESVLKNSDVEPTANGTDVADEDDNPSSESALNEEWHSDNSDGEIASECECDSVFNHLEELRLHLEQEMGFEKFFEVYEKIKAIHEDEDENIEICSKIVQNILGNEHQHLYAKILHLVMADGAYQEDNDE
Chain of Mast/stem cell growth factor receptor Kit (Homo sapiens), P10721 [D820E] (P10721 whole entry D820E, the tested form may be a part): as the sequence (P10721 whole entry, looked up, stated change not applied) above, with D820E counted along it

O=C(CC(=O)Nc1ccc2c(/C=C/c3ccccn3)n[nH]c2c1)Nc1cccc(F)c1
RatioGI50 [1]: 26 | GI50 [2]: 868 nM | Activity [3]: 0% | GI50 [4]: > 10000 nM | inhibition [5]: Active | inhibition [6]: Active | inhibition [7]: Dose-dependent effect | Activity (Homo sapiens): Dose-dependent effect | Activity (GISTT1): Dose-dependent effect | AUC(0-inf) [8]: 307 ng·h/mL | clearance [9]: 55 mL/min/kg | Tmax [10]: 102 min | MRT inf [11]: 24 min | AUC(0-t) [12]: 1470 ng·h/mL | Tmax [13]: 30 min | Cmax [14]: 1120 ng/mL | bioavailability [15]: 16.4% | inhibition (Mus musculus [16]): Active | inhibition (Mus musculus [17]): inactive
